Screening data from PubChem BioAssay.
Rows were chosen to be rich in hits. Some 2.8% of all compounds tested hit in one or more screens of this group.
p47phox inh = p47phox/p22phox peptide binding inhibitors, primary screen, biochemical, uHTS, NADPH oxidase regulatory subunit; fluorescence polarization, 2 h; inhibition, % at 24.7 µM; Neutrophil cytosol factor 1 (Homo sapiens), P14598; actives 0.53% (n = 220,000)
eIF4E-4G inh = eIF4E–eIF4G protein interaction inhibitors, primary screen, biochemical, uHTS, TR-FRET, eIF4GI fragment. Eukaryotic translation initiation factor 4E (Mus musculus) + Eukaryotic translation …. TR-FRET eIF4E-eIF4GI(517-606) binding, 2 h. inhibition, % at 21.7 µM. actives 0.37% (n = 220,000)
Wee1 degr inh = Wee1 degradation inhibitors, primary screen, cell-based, HeLa, Wee1K328M-luciferase, luminescence; Wee1-like protein kinase (Homo sapiens), P30291; AID 1321, 2008; HeLa Luc-Wee1K328M stability; 100% = proteasome inhibitor MG132 effect; reporter increase, % at 5 µM; actives 1.2% (n = 220,000);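 active = activation above the mean of all tested compounds plus 3 SD, set per screening run, cut at about 8.8% in these data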;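 note: cells exposed to compound for 20 h before luminescence read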
RBBP9 inh = human RBBP9 inhibitors, primary screen, biochemical, fluorescence polarization, FP-Rh probe, HTS; Serine hydrolase RBBP9 (Homo sapiens), O75884; recombinant RBBP9; inhibition, % at 7.94 µM; actives 0.2% (n = 220,000); AID 1515, 2009;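 active = inhibition above the campaign mean of all tested compounds plus 3 SD, cut at about 14% in these data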
Target sequence (O75884 whole entry, looked up): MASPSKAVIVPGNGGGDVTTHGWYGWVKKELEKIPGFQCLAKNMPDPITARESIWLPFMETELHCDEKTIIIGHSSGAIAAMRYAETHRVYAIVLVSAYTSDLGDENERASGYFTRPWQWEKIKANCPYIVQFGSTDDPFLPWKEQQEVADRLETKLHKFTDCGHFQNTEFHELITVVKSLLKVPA
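system = RBBP9 protein | input = RBBP9 at 2.5 µM in dispensed solution, before mixing | measured by = fluorescence polarization (mP), excitation 525 nm, emission 598 nm | incubation = enzyme-compound preincubation 30 min, then probe labeling 45 min, 25 °C | buffer or medium = Tris-NaCl-Pluronic buffer, pH 8.0 | compound = single dose 7.94 µM | also added = FP-Rh probe, 375 nM dispensing solution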
14-3-3 Bad inh = inhibitors of 14-3-3 zeta/Bad binding, primary screen, biochemical, TR-FRET, bovine 14-3-3 zeta. 14-3-3 protein zeta/delta (Bos taurus), P63103. inhibition, % at 21.7 µM. TR-FRET 14-3-3zeta/Dy647-pBad peptide displacement, 1 h. actives 0.71% (n = 220,000);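 active = inhibition above about 70%, limit read from the data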
Target sequence (P63103 whole entry, looked up): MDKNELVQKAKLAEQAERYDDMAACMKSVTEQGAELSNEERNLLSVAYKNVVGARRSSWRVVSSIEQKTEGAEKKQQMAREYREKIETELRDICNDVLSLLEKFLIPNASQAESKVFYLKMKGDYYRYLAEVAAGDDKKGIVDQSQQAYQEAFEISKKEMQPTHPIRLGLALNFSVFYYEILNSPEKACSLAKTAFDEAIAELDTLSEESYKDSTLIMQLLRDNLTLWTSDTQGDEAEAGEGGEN
Each line names hits and unclear results; the compound was inactive in the other large screens; ! = repeats disagree; [ ] = dose if it differs, or a comment.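 Rule for the calls, unless noted: active = inhibition above about 30% (limit read from the data); inactive = the rest.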

O=C(Nc1sc2c(c1C(=O)c1ccccc1)CCCC2)c1cccnc1	none
Brc1csc(/C=N/Nc2nc3ccccc3s2)c1	Wee1 degr inh 8.9
CC(=O)C1=C(C)NC(SCc2ccc(C#N)cc2)=C(C#N)C1c1ccco1 (stereo unspecified)	eIF4E-4G inh 44[fluorescence artefact?]
CN1CCN(CCOc2cccc(Cl)c2)CC1	14-3-3 Bad inh 73
C#CCOCCOCCOCCNc1nc(N2CCN(C(=O)[C@H]([C@@H](C)CC)n3cc(CCC(=O)O)nn3)CC2)nc(N2CCN(C(=O)[C@H](C)n3cc(CCCN=C(N)N)nn3)CC2)n1	none
O=C(c1cccs1)N1CCc2c([nH]c3ccccc23)C1c1ccccn1 (stereo unspecified)	none
O=C(Nc1nccs1)c1cc(-c2ccco2)nc2ccccc12	eIF4E-4G inh 36[fluorescence artefact?]
CCCCn1c(CCC(=O)O)nc2cc(S(=O)(=O)N(CC)CC)ccc21	none
CNCCOc1ccccc1-c1ccccc1	none
CCOC(=O)c1c(NC(=S)Nc2ccccc2)sc2c1CCN(CC)C2	none
CCNc1nc2ccccc2[nH]1	Wee1 degr inh 9.8
Cc1ccc(S(=O)(=O)N2CCN(C(C)C(=O)Nc3ccccc3-c3ccccc3)CC2)cc1 (stereo unspecified)	eIF4E-4G inh 32[fluorescence artefact?]
O=C1c2cccc3cc([N+](=O)[O-])cc(c23)C(=O)N1/N=C/c1ccc(O)cc1O	14-3-3 Bad inh 97
Oc1ccc2ccccc2c1N=Nc1ccc(F)cc1	Wee1 degr inh 22!
O=C(CNc1cccc(S(=O)(=O)N2CCOCC2)c1)N1CCc2ccccc21	none
Cc1cc(C)cc(Oc2coc3cc(OC(=O)c4cccs4)ccc3c2=O)c1	none
O=C(C1CCCN(Cc2cccs2)C1)N1CCCCCC1 (stereo unspecified)	none
CCOc1ccc2nc(SC3CC(=O)N(c4cccc(OC)c4)C3=O)sc2c1 (stereo unspecified)	Wee1 degr inh 9.1
Cc1ccc(NC(=O)C2CCCN2C(=O)OC(C)(C)C)cc1C (stereo unspecified)	Wee1 degr inh 10
O=C(c1cccs1)N1CCc2c([nH]c3ccccc23)C1c1ccc(Cl)cc1 (stereo unspecified)	p47phox inh 31
O=C(CN1CCCC1=O)NC1C2CC3CC(C2)CC1C3 (stereo unspecified)	none
O=C(CSc1nnc(SCc2ccccc2)s1)N/N=C/c1c[nH]c2ccccc12	p47phox inh 42, 14-3-3 Bad inh 94
C/C(N)=C(/C#N)C(=O)CSc1nnc(NC(C)C)s1	none
O=C1N=C(N2CCOCC2)S/C1=C/c1cc2c(cc1[N+](=O)[O-])OCO2	Wee1 degr inh 9.1
Cc1cc(NC(=O)COC(=O)c2n[nH]c3ccccc23)no1	none
CCCCC1(CO)C(=O)N(c2ccccc2)N(c2ccccc2)C1=O	none
CC1CCN(C(C)C(=O)Nc2ccccc2-c2ccccc2)CC1 (stereo unspecified)	14-3-3 Bad inh 85
O=C(O)c1cc(-c2cccc([N+](=O)[O-])c2)n[nH]1	none
O=S(c1ccc2ccccc2c1)c1cnns1 (stereo unspecified)	none
Cc1cccc(NC(=O)C2C3CCC4C(CCC32)C4(Cl)Cl)c1 (stereo unspecified)	none
Nc1ccc(C(=O)N/N=C\c2cc(N=Nc3cccc4ccccc34)ccc2O)cc1	14-3-3 Bad inh 77[fluorescence artefact?]
Cc1ccccc1CSc1nncn1N	eIF4E-4G inh 46
Cc1c(/C=N/n2cnnc2)c2ccccc2n1C	14-3-3 Bad inh 71[fluorescence artefact?]
Cn1cccc1-c1nc2ccc(NC(=O)c3ccccc3)cc2[nH]1	Wee1 degr inh 10
CCC(=O)c1c[nH]c(C(=O)NCc2cccnc2)c1	14-3-3 Bad inh 80
CCC1=C(OC(=O)N(CC)CC)N2C(=O)OC(=NCC(=O)OC)[C@]2(Cc2ccccc2)[C@H]2C1=CC[C@H]1C(=O)N(c3ccccc3)C(=O)[C@H]12	none (no result: Wee1 degr inh, RBBP9 inh)
Cc1ccccc1NC(=O)C1CCN(C2=NS(=O)(=O)c3ccccc32)CC1	Wee1 degr inh 10
C#CCOCCOCCOCCNc1nc(N2CCN(C(=O)[C@H](CCCCN)n3cc(CCCC)nn3)CC2)nc(N2CCN(C(=O)[C@H](Cc3ccc(O)cc3)n3cc(CCO)nn3)CC2)n1	p47phox inh 63
O=C(N=C1c2ccccc2CN1c1cccc(Cl)c1)c1cccnc1	none
COc1ccc(CCCc2nc3ccccc3[nH]2)cc1	Wee1 degr inh 9.9
CCc1nc(SCC(=O)NCCc2ccccc2)c2c(=O)n(C)c(=O)n(C)c2n1	none
COc1ccc(S(=O)(=O)N(C)c2ccc(C(=O)N3CCC(C(N)=O)CC3)cc2)cc1OC	none
COc1ccc(NC(=O)c2cc(F)c(F)cc2Cl)cc1Cl	Wee1 degr inh 9.1
C[C@@H]1CN(C2CCN(Cc3nc(CC4CC4)no3)CC2)C[C@H](C)O1	none
COc1cc(CNCc2ccncc2)cc(Br)c1OCc1ccccc1F	14-3-3 Bad inh 83
Nc1nc(C(F)(F)F)c(Br)c(=O)n1N	none
COc1cc2c(cc1OC)CN(C(=S)NC(=O)c1ccccc1)CC2	p47phox inh 31
CCOC(=O)c1cc(-c2cccc([N+](=O)[O-])c2)n[nH]1	14-3-3 Bad inh 81
COC(=O)C1CSC(C(=O)OC)N1C(=O)Nc1c(C)cccc1C (stereo unspecified)	none
CCOC(=O)c1c(NC(=O)Nc2ccc(C)cc2)sc2c1CCN(C)C2	Wee1 degr inh 10
CCN1CCN(C(=O)c2ccc3c(c2)S(=O)(=O)c2ccccc2C3=O)CC1	none
C[C@H]1C=C(C(=O)NC2CC2)O[C@@H](OCc2ccc(CO)cc2)C1	none (no result: Wee1 degr inh, RBBP9 inh)
CCOC(=O)c1ccc(NC(=O)c2cc(F)c(F)cc2Cl)cc1	none
Cc1noc(NC(=O)c2c(-c3c(Cl)cccc3Cl)noc2C)c1[N+](=O)[O-]	Wee1 degr inh 8.9
CCC(C)NC(=O)CSc1nnc(-c2ccc(Cl)cc2)n1N (stereo unspecified)	p47phox inh 53
Cc1cc(C)c2nc3nc(C)c(C)cc3c(N)c2c1	p47phox inh 35
Cc1cc(C(=O)N/N=C/c2ccc(-c3cccc(Br)c3)o2)n[nH]1	Wee1 degr inh 10
Cc1cc(N)c2cc(NC(=O)/C=C/c3ccccc3Cl)ccc2n1	p47phox inh 97
CC(C(=O)Nc1ccccc1-c1ccccc1)N1CCN(C(=O)c2ccccc2)CC1 (stereo unspecified)	none
c1ccc(-c2nnc(-c3ccccc3)o2)cc1	none
